Source: ChEMBL document CHEMBL1138229, “Novel cyano- and amidino-substituted derivatives of styryl-2-benzimidazoles and benzimidazo[1,2-a]quinolines. Synthesis, photochemical synthesis, DNA binding, and antitumor evaluation, part 3” (J Med Chem, 2007)

What was measured:
DNA = test: Binding affinity to calf thymus DNA by thermal melting temperature assay; assay type: nucleic-acid assay; details: Bos taurus
How it was run: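 ct-DNA (as phosphate concentration) in sodium cacodylate buffer pH 7.0, I = 0.05 mol dm-3. Compound/polynucleotide ratio r = 0.3. Absorbance at 260 nm followed against temperature, ligand absorbance subtracted. Tm taken as transition midpoint by first derivative or tangent method. ΔTm = Tm(complex) − Tm(free DNA), averaged over at least two runs, error ±0.5 °C.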

HEp-2 = test: Antitumor activity against human Hep2 cells after 72 hrs by MTT assay; assay type: functional, cell-based; details: HEp-2, 72 h
How it was run: (§1)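 Cells from ATCC grown as monolayers in DMEM with 10% FBS, 2 mM L-glutamine, penicillin/streptomycin, 5% CO2, 37 °C. Seeded on day 0 at 1 × 10^4/mL (2 × 10^4/mL for MCF-7). Five 10-fold dilutions (10^-8 to 10^-4 mol/L) added, then 72 h exposure. MTT read at 570 nm; percent growth vs time-zero and untreated controls. IC50 by linear regression; quadruplicates, three experiments.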

HeLa [1] = test: Antitumor activity against human HeLa cells after 72 hrs by MTT assay; assay type: functional, cell-based; how it was run: as §1
MIA PaCa-2 = test: Antitumor activity against human MiaPaCa2 cells after 72 hrs by MTT assay; assay type: functional, cell-based; details: MIA PaCa-2, 72 h; how it was run: as §1
SW-620 = test: Antitumor activity against human SW620 cells after 72 hrs by MTT assay; assay type: functional, cell-based; details: SW-620, 72 h; how it was run: as §1
MCF7 = test: Antitumor activity against human MCF7 cells after 72 hrs by MTT assay; assay type: functional, cell-based; details: MCF7, 72 h; how it was run: as §1
[2] = Antiproliferative activity against human […] fibroblast after 72 hrs by MTT assay; assay type: functional; how it was run: as §1
NCI-H460 = test: Antitumor activity against human H460 cells after 72 hrs by MTT assay; assay type: functional, cell-based; details: NCI-H460, 72 h; how it was run: as §1
HeLa [3] = test: Cell cycle arrest in human HeLa cells assessed as accumulation at S phase after 48 hrs at 5 uM; assay type: functional
How it was run: (§2)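 Cells seeded at 2 × 10^5 per well and incubated overnight before compound at 5 × 10^-6 M. After 24, 48 or 72 h, attached and floating cells were pooled, PBS-washed and fixed in 70% ethanol. RNase A (0.1 µg/µl, 37 °C, 15 min), then propidium iodide 1 µg/mL; flow cytometry of 20 000 events. Results given as percent of cells per phase; significance at p < 0.05.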

HeLa [4] = test: Cell cycle arrest in human HeLa cells assessed as accumulation at G2/M phase after 48 hrs at 5 uM; assay type: functional; how it was run: as §2
HeLa [5] = test: Cell cycle arrest in human HeLa cells assessed as accumulation at Sub G1 phase after 72 hrs at 5 uM; assay type: functional; how it was run: as §2
HeLa [6] = test: Cell cycle arrest in human HeLa cells assessed as accumulation at G0/G1 phase after 72 hrs at 5 uM; assay type: functional; how it was run: as §2
HeLa [7] = test: Cell cycle arrest in human HeLa cells assessed as accumulation at Sub G1 phase after 24 hrs at 5 uM; assay type: functional; how it was run: as §2
HeLa [8] = test: Cell cycle arrest in human HeLa cells assessed as accumulation at G0/G1 phase after 24 hrs at 5 uM; assay type: functional; how it was run: as §2
HeLa [9] = test: Cell cycle arrest in human HeLa cells assessed as accumulation at S phase after 24 hrs at 5 uM; assay type: functional; how it was run: as §2
HeLa [10] = test: Cell cycle arrest in human HeLa cells assessed as accumulation at G2/M phase after 24 hrs at 5 uM; assay type: functional; how it was run: as §2
HeLa [11] = test: Cell cycle arrest in human HeLa cells assessed as accumulation at Sub G1 phase after 48 hrs at 5 uM; assay type: functional; how it was run: as §2
HeLa [12] = test: Cell cycle arrest in human HeLa cells assessed as accumulation at G0/G1 phase after 48 hrs at 5 uM; assay type: functional; how it was run: as §2
HeLa [13] = test: Cell cycle arrest in human HeLa cells assessed as accumulation at S phase after 72 hrs at 5 uM; assay type: functional; how it was run: as §2
HeLa [14] = test: Cell cycle arrest in human HeLa cells assessed as accumulation at G2/M phase after 72 hrs at 5 uM; assay type: functional; how it was run: as §2

| ΔTm (DNA) [°C] | IC50 (HeLa [1]) [µM] | IC50 (MIA PaCa-2) [µM] | IC50 (SW-620) [µM] | IC50 (MCF7) [µM] | SMILES | IC50 (HEp-2) [µM] | IC50 [2] [µM] | further results |
| --- | --- | --- | --- | --- | --- | --- | --- | --- |
| -0.5 | 5.4 | > 100 | 78 | 36 | N=C(N)c1ccc2nc(/C=C\c3ccccc3)[nH]c2c1 | ≥ 100 | > 100 | – |
| – | 19 | 36 | 23 | 14 | N#Cc1ccc(/C=C/c2nc3ccccc3[nH]2)cc1 | – | – | IC50 (NCI-H460): 20 µM |
| – | 11 | 62 | 46 | 23 | Clc1ccccc1/C=C\c1nc2ccc(C3=NCCN3)cc2[nH]1 | ≥ 100 | > 100 | – |
| – | 2 | 4 | 2.5 | 4 | N#Cc1ccc2nc(/C=C/c3ccccc3)[nH]c2c1 | – | 14 | IC50 (NCI-H460): 3 µM |
| – | 0.05 | 15 | 8 | 18 | N#Cc1ccc2nc3ccc4ccccc4n3c2c1 | – | 14 | IC50 (NCI-H460): 13 µM |
| 0.1 | 6 | 16 | 12 | 14 | N=C(NN1CCOCC1)c1ccc2nc(/C=C/c3ccccc3)[nH]c2c1 | 13 | 20 | – |
| – | 4 | 17 | 14 | 5 | Clc1ccccc1/C=C/c1nc2ccc(C3=NCCN3)cc2[nH]1 | 16 | 42 | – |
| 5 | 1.7 | 8.1 | 1.6 | 2.2 | CC(C)NC(=N)c1ccc2ccc3nc4ccccc4n3c2c1 | 1.6 | 2.7 | – |
| – | 7.5 | > 100 | > 100 | 22 | N=C(N)c1ccc2nc(/C=C/c3ccccc3Cl)[nH]c2c1 | 23 | > 100 | – |
| 0.7 | 2 | > 100 | 15 | 29 | N=C(N)c1ccc2nc(/C=C/c3ccccc3)[nH]c2c1 | 11 | > 100 | – |
| – | 4 | 7 | 2 | 21 | N#Cc1ccc2c(c1)nc1ccc3ccccc3n12 | – | 5 | IC50 (NCI-H460): 7 µM |
| – | 7 | 15 | 15 | 14 | N=C(NN1CCOCC1)c1ccc2nc(/C=C\c3ccccc3Cl)[nH]c2c1 | 9 | 21 | – |
| 1.3 | 13 | 47 | 22 | 25 | N=C(NN1CCOCC1)c1ccc2nc(/C=C\c3ccccc3)[nH]c2c1 | 61 | 22 | – |
| 1.1 | 11 | > 100 | > 100 | 9 | CC(C)NC(=N)c1ccc2nc(/C=C/c3ccccc3)[nH]c2c1 | ≥ 100 | > 100 | – |
| 1.2 | 23 | 84 | 70 | 33 | CC(C)NC(=N)c1ccc2nc(/C=C\c3ccccc3)[nH]c2c1 | 81 | > 100 | – |
| – | 0.04 | 0.02 | 0.02 | 0.04 | COc1cccc2c1C(=O)c1c(O)c3c(c(O)c1C2=O)C[C@@](O)(C(=O)CO)C[C@@H]3O[C@H]1C[C@H](N)[C@H](O)[C@H](C)O1 [DOXORUBICIN] | 0.04 | – | – |
| 3.6 | 5 | 13 | 17 | 9 | N=C(N)c1ccc2nc3ccc4ccccc4n3c2c1 | 13 | 74 | – |
| 1.4 | 4 | 19 | 16 | 7 | C(=C\c1nc2ccc(C3=NCCN3)cc2[nH]1)/c1ccccc1 | 16 | 21 | – |
| 3.2 | 3 | 2 | 2 | 4 | Cl.N=C(NN1CCOCC1)c1ccc2nc3ccc4ccccc4n3c2c1 | 2 | 4 | Activity (HeLa [3]): 37%; Activity (HeLa [4]): 27%; Activity (HeLa [5]): 2%; Activity (HeLa [6]): 25%; Activity (HeLa [7]): 3%; Activity (HeLa [8]): 36%; Activity (HeLa [9]): 30%; Activity (HeLa [10]): 34%; Activity (HeLa [11]): 2%; Activity (HeLa [12]): 36%; Activity (HeLa [13]): 39%; Activity (HeLa [14]): 35% |
| – | 19 | 28 | 29 | 35 | CC(C)NC(=N)c1ccc2nc(/C=C\c3ccccc3Cl)[nH]c2c1 | 30 | > 100 | – |
| – | 3 | 5 | 4 | 4 | N=C(NN1CCOCC1)c1ccc2nc(/C=C/c3ccccc3Cl)[nH]c2c1 | 10 | 7 | – |
| 5.2 | 4.9 | 4.5 | 2.9 | 4 | N=C(N)c1ccc2ccc3nc4ccccc4n3c2c1 | 4 | 6.7 | – |
| 3.7 | 4 | 3 | 3 | 4 | CC(C)NC(=N)c1ccc2nc3ccc4ccccc4n3c2c1 | 4 | 10 | – |
| 3.2 | 7 | 10 | 1.9 | 6.7 | N=C(NN1CCOCC1)c1ccc2ccc3nc4ccccc4n3c2c1 | 4.7 | 17.7 | – |
| – | 20 | 85 | > 100 | 38 | N=C(N)c1ccc2nc(/C=C\c3ccccc3Cl)[nH]c2c1 | 29 | > 100 | – |
| 3.6 | 7 | 5.6 | 1.4 | 5.3 | c1ccc2c(c1)nc1ccc3ccc(C4=NCCN4)cc3n12 | 2.4 | 7.8 | – |
| – | 12 | 18 | 23 | 16 | c1ccc2c(c1)ccc1nc3ccccc3n12 | 15 | 14 | – |
| – | 10 | 48 | 66 | 16 | CC(C)NC(=N)c1ccc2nc(/C=C/c3ccccc3Cl)[nH]c2c1 | 70 | > 100 | – |

| SMILES | ΔTm (DNA) [°C] | IC50 (HeLa [1]) [µM] | IC50 (MIA PaCa-2) [µM] | IC50 (SW-620) [µM] | IC50 (MCF7) [µM] | IC50 (HEp-2) [µM] | IC50 [2] [µM] | further results |
| --- | --- | --- | --- | --- | --- | --- | --- | --- |
| COc1cc([C@@H]2c3cc4c(cc3[C@@H](O[C@@H]3O[C@@H]5CO[C@@H](C)O[C@H]5[C@H](O)[C@H]3O)[C@H]3COC(=O)[C@H]23)OCO4)cc(OC)c1O [ETOPOSIDE] | – | 3 | 15 | 20 | 50 | – | – | – |
